# Assay results: paper PMC4975651 (Molecular cell, 2016)
# Tested on: Slug, CD44, EGFR, and VEGFA genes
# Type: cell-based, human
# Settings: ectopic expression, ZMYND8-depleted DU145 cells, n = 5
# In short: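 DU145 cells were infected with shZMYND8-97 lentivirus, then transfected with control vector, wild-type FLAG-ZMYND8, PHD point mutants (D108A, F109D) or a Bromo mutant (YN/AA). Construct expression was checked by western blot. DU145 cells treated with shLuciferase and transfected with control vector served as the control. CD44, Slug, VEGFA and EGFR expression was measured across 5 replicates.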
molecule,measurement,value
"FLAG-ZMYND8: ectopically expressed WT FLAG-ZMYND8 (protein, UniProt Q9ULU4 1-1186, looked up, FLAG tag) MYND-type zinc …: MDISTRSKDPGSAERTAQKRKFPSPPHSSNGHSPQDTSTSPIKKKKKPGLLNSNNKEQSELRHGPFYYMKQPLTTDPVDVVPQDGRNDFYCWVCHREGQVLCCELCPRVYHAKCLRLTSEPEGDWFCPECEKITVAECIETQSKAMTMLTIEQLSYLLKFAIQKMKQPGTDAFQKPVPLEQHPDYAEYIFHPMDLCTLEKNAKKKMYGCTEAFLADAKWILHNCIIYNGGNHKLTQIAKVVIKICEHEMNEIEVCPECYLAACQKRDNWFCEPCSNPHPLVWAKLKGFPFWPAKALRDKDGQVDARFFGQHDRAWVPINNCYLMSKEIPFSVKKTKSIFNSAMQEMEVYVENIRRKFGVFNYSPFRTPYTPNSQYQMLLDPTNPSAGTAKIDKQEKVKLNFDMTASPKILMSKPVLSGGTGRRISLSDMPRSPMSTNSSVHTGSDVEQDAEKKATSSHFSASEESMDFLDKSTASPASTKTGQAGSLSGSPKPFSPQLSAPITTKTDKTSTTGSILNLNLDRSKAEMDLKELSESVQQQSTPVPLISPKRQIRSRFQLNLDKTIESCKAQLGINEISEDVYTAVEHSDSEDSEKSDSSDSEYISDDEQKSKNEPEDTEDKEGCQMDKEPSAVKKKPKPTNPVEIKEELKSTSPASEKADPGAVKDKASPEPEKDFSEKAKPSPHPIKDKLKGKDETDSPTVHLGLDSDSESELVIDLGEDHSGREGRKNKKEPKEPSPKQDVVGKTPPSTTVGSHSPPETPVLTRSSAQTSAAGATATTSTSSTVTVTAPAPAATGSPVKKQRPLLPKETAPAVQRVVWNSSSKFQTSSQKWHMQKMQRQQQQQQQQNQQQQPQSSQGTRYQTRQAVKAVQQKEITQSPSTSTITLVTSTQSSPLVTSSGSMSTLVSSVNADLPIATASADVAADIAKYTSKMMDAIKGTMTEIYNDLSKNTTGSTIAEIRRLRIEIEKLQWLHQQELSEMKHNLELTMAEMRQSLEQERDRLIAEVKKQLELEKQQAVDETKKKQWCANCKKEAIFYCCWNTSYCDYPCQQAHWPEHMKSCTQSATAPQQEADAEVNTETLNKSSQGSSSSTQSAPSETASASKEKETSAEKSKESGSTLDLSGSRETPSSILLGSNQGSDHSRSNKSSWSSSDEKRGSTRSDHNTSTSTKSLLPKESRLDTFWD","expression levels of Slug, CD44, EGFR, and VEGFA genes",significantly downregulated
